This is an account of results in ChEMBL document CHEMBL4350987, “Design, synthesis and biological evaluation of novel substituted purine isosters as EGFR kinase inhibitors, with promising pharmacokinetic profile and in vivo efficacy” (Eur J Med Chem, 2019).

Calls of active or inactive are those of the source. The calls are words filed in the database; no cut-off is given here.

In data set [1] the target is Receptor tyrosine-protein kinase erbB-2 (Homo sapiens) (UniProt P04626). In words: Inhibition of human recombinant GST-tagged HER2 (catalytic domain 676 to end residues) autophosphorylation expressed in baculovirus infected Sf9 cells using poly( Glu, Tyr) 4:1 as substrate at 10 uM incubated for 60 mins by ELISA relative to control. Summed up: (§1)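 Wells coated with poly-Glu,Tyr (4:1), 20 µg/well overnight at 4 °C, then blocked with 5% BSA. GST-HER2 added at 200 ng/mL final in HEPES/NaCl/NaVO₄/BSA buffer. Reaction started with ATP spanning Km plus 10 mM MnCl₂ final, run 60 min at 37 °C, stopped with EDTA. Phosphotyrosine detected with HRP anti-pTyr and ABTS at 405 nm; triplicate.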

Data set [2] shares this target. In words: Inhibition of human recombinant GST-tagged HER2 (catalytic domain 676 to end residues) autophosphorylation expressed in baculovirus infected Sf9 cells using poly( Glu, Tyr) 4:1 as substrate at 1 uM incubated for 60 mins by ELISA relative to control. Summed up:
as §1
In general terms: In an ELISA, binding on a coated surface is turned into a signal by an enzyme label.

Data set [3] shares this target. In words: Inhibition of HER2 autophosphorylation in human HCC1954 cells overexpressing HER2 at 0.02 to 2 uM incubated for 1 hr by Western blot analysis. It is filed as cell-based. A digest of the protocol:
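HCC-1954 cells at 60-70% confluence exposed to 0.02 and 2 μM compound for 1 h, then lysed in RIPA with protease inhibitors. About 10 µg protein separated by SDS-PAGE and blotted to PVDF. Phospho- and total HER2 antibodies at 1:1000, HRP secondaries, ECL read-out; β-actin used for normalization.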
For orientation: Immunoblotting shows a protein as a band on a membrane.

Data set [4] relates to A549. In words: Antiproliferative activity against human A549 cells overexpressing EGFR assessed as reduction in cell viability at 1 to 60 uM incubated for 72 hrs by MTT assay. In kind it is functional, cell-based. Background: Tetrazolium dyes change colour on reduction, which living cells bring about.
Data set [5] has as its system HCC1954. In words: Antiproliferative activity against human HCC1954 cells overexpressing HER2 assessed as reduction in cell viability at 1 to 60 uM incubated for 72 hrs by MTT assay. In kind it is functional, cell-based.
Data set [6] deals with Epidermal growth factor receptor (Homo sapiens) (UniProt P00533). In words: Inhibition of EGFR autophosphorylation in human A549 cells overexpressing EGFR at 1 to 10 uM treated with compound for 10 mins prior to EGF stimulation for 10 mins by Western blot analysis. It is filed as cell-based. A digest of the protocol:
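A549 cells grown to 60-70% confluence, then serum-starved 24 h. Exposed to compound for 10 min, then stimulated with 100 ng/mL EGF for 10 min at 37 °C and lysed in RIPA with protease inhibitors. About 10 µg protein run on SDS-PAGE, blotted to PVDF. Phospho- and total EGFR probed at 1:1000, HRP secondaries, ECL detection; β-actin for normalization.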

Data set [7] deals with A549. In words: Antiproliferative activity against human A549 cells overexpressing EGFR assessed as reduction in cell viability incubated for 72 hrs by MTT assay. The following applies: A549, 72 h. It is filed as functional, cell-based. Summed up: (§2)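 Cells seeded at 5×10^3/well in complete medium (DMEM or RPMI, 10% FBS) and left 24 h at 37 °C, 5% CO2. Compounds added at 0.5–150 μM for 72 h. MTT (0.3 mg/mL in PBS) applied for 3 h, formazan dissolved in DMSO, OD read at 570 nm against 650 nm reference. IC50 from four-parameter logistic fit; three experiments in triplicate.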

The next data set concerns NCI-H1975. In words: Antiproliferative activity against human NCI-H1975 cells assessed as reduction in cell viability incubated for 72 hrs by MTT assay. In kind it is functional, cell-based. Particulars: NCI-H1975, 72 h. Summed up:
as §2

Data set [8] has as its system HCC1954. In words: Antiproliferative activity against human HCC1954 cells overexpressing HER2 assessed as reduction in cell viability incubated for 72 hrs by MTT assay. It is filed as functional, cell-based. The following applies: HCC1954, 72 h. A digest of the protocol:
as §2

For the next data set, the system named is MCF7. In words: Antiproliferative activity against human MCF7 cells assessed as reduction in cell viability incubated for 72 hrs by MTT assay. In kind it is functional, cell-based. The following applies: MCF7, 72 h. Summed up:
as §2

The nature of data set [9]: Drug uptake in human A549 cells overexpressing EGFR at 1 uM measured after 48 hrs by LC-MS/MS analysis. In kind it is ADME, cell-based. The following applies: a549, 48 h. Summed up: (§3)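 A549 cells plated at 1.5×10^5 cells/well and exposed to 1 µM compound for 1, 4, 8, 24 and 48 h. Cells washed twice with ice-cold PBS, then lysed. Intracellular amount measured by LC-MS/MS against standard curves with a stable internal standard.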

Data set [10] can be described thus: Cmax in C57BL/6N mouse at 34 micromol/kg, po measured upto 24 hrs by LC-MS/MS analysis. It is filed as ADME, organism-based. Set-up: route oral. The following applies: in vivo, 34 µmol/kg. A digest of the protocol: (§4)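 Male C57BL/6N mice, 10-12 weeks old, n = 5 per group, fasted overnight, single oral gavage dose in 0.5% carboxymethyl cellulose: 0.1% Tween 80 in water. Serial tail bleeds of 10 μL at 0.25, 0.5, 1, 2, 4, 6, 8 and 24 h into 0.1 M citric acid pH 4.5, stored at -80 °C. Samples processed by protein precipitation and evaporation, then quantified in blood by LC-MS/MS.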

Data set [11] is described as follows: Tmax in C57BL/6N mouse at 34 micromol/kg, po measured upto 24 hrs by LC-MS/MS analysis. The following applies: in vivo, 34 µmol/kg. In kind it is ADME, organism-based. A digest of the protocol:
as §4

The nature of data set [12]: AUC (0 to 24 hrs) in C57BL/6N mouse at 34 micromol/kg, po measured upto 24 hrs by LC-MS/MS analysis. More on the design: time < 24 hr, route oral. In kind it is ADME, organism-based. The following applies: in vivo, 34 µmol/kg. Summed up:
as §4

Data set [13] in a line: AUC (1 to 48 hrs) in human A549 cells overexpressing EGFR at 1 uM measured per 0.1 million cells by LC-MS/MS analysis. The following applies: a549, 48 h.
Data set [14] deals with A549. In words: Antitumor activity against human A549 cells overexpressing EGFR xenografted in NOD/SCID mouse assessed as tumor volume at 86 micromol/kg, po administered once daily for 27 days measured at day 27 at 2 hrs after last administered dose (reference value: 1869 +/- 134 mm3). In kind it is functional. A digest of the protocol: (§5)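 NOD/SCID mice (n=4 per group, 2 male, 2 female) injected in each flank with 5×10⁶ A549 cells in DMEM, 10% FBS. Daily oral dosing started at about 150–160 mm³ tumors; vehicle 0.5% carboxymethyl cellulose: 0.1% Tween 80 in water. Caliper measurements every three days, V = π×D×d²/6. Body weight and signs of discomfort monitored. Study ended day 27, 2 h post last dose.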

The nature of data set [15]: Drug concentration in NOD/SCID mouse blood xenografted with human A549 cells overexpressing EGFR at 86 micromol/kg, po administered once daily for 27 days and measured at day 27 at 2 hrs after last administered dose by LC-MS/MS analysis. In kind it is ADME, organism-based. Particulars: 86 µmol/kg, read-out: Ct. A digest of the protocol: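 A549 xenografts in NOD/SCID mice dosed orally once daily for 27 days, vehicle 0.5% carboxymethyl cellulose: 0.1% Tween 80 in water. Blood collected 2 h after the final dose on day 27, with animals euthanized under isoflurane. Drug level quantified by LC-MS/MS.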

Data set [16] is described as follows: Toxicity in NOD/SCID mouse xenografted with human A549 cells overexpressing EGFR assessed as changes in body weight at 86 micromol/kg, po administered once daily for 27 days. In kind it is organism-based. Particulars: in vivo, 648 h. Summed up:
as §5

Data set [17] can be described thus: Drug uptake in human A549 cells overexpressing EGFR at 1 uM measured after 24 hrs by LC-MS/MS analysis. It is filed as ADME, cell-based. The following applies: a549, 24 h. Summed up: as §3

Epidermal growth factor receptor (Homo sapiens), sequence (P00533 whole entry): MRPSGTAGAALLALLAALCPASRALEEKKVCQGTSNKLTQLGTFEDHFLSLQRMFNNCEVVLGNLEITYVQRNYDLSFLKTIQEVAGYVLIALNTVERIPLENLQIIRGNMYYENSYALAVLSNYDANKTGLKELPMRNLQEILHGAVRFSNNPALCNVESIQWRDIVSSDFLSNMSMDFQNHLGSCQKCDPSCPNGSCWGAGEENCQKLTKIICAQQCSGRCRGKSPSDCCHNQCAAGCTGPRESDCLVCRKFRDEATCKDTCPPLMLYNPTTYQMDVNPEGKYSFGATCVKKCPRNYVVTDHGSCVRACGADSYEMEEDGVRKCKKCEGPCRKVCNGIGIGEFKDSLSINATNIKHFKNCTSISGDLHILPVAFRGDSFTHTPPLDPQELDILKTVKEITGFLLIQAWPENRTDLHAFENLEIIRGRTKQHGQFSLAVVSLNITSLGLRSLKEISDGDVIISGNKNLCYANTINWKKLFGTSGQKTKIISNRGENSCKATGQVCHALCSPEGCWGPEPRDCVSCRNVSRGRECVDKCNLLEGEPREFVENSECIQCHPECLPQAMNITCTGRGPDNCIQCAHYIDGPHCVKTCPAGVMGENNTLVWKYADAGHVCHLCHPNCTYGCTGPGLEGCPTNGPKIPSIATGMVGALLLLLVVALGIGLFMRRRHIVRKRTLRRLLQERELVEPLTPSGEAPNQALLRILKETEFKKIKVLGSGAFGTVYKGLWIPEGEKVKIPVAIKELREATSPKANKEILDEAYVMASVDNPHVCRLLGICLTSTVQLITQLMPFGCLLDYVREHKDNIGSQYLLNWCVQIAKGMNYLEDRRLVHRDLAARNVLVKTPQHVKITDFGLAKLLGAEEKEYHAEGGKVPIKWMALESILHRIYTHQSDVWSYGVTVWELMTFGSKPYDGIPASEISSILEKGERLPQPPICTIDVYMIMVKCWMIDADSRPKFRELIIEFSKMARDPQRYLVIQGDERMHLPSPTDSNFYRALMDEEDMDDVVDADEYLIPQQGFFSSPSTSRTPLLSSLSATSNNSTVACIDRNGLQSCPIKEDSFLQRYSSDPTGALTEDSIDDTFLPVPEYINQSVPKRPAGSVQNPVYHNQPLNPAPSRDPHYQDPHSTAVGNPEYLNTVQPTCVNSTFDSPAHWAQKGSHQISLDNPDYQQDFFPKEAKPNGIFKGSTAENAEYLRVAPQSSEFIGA
Receptor tyrosine-protein kinase erbB-2 (Homo sapiens), sequence (P04626 whole entry, the tested form may be a part): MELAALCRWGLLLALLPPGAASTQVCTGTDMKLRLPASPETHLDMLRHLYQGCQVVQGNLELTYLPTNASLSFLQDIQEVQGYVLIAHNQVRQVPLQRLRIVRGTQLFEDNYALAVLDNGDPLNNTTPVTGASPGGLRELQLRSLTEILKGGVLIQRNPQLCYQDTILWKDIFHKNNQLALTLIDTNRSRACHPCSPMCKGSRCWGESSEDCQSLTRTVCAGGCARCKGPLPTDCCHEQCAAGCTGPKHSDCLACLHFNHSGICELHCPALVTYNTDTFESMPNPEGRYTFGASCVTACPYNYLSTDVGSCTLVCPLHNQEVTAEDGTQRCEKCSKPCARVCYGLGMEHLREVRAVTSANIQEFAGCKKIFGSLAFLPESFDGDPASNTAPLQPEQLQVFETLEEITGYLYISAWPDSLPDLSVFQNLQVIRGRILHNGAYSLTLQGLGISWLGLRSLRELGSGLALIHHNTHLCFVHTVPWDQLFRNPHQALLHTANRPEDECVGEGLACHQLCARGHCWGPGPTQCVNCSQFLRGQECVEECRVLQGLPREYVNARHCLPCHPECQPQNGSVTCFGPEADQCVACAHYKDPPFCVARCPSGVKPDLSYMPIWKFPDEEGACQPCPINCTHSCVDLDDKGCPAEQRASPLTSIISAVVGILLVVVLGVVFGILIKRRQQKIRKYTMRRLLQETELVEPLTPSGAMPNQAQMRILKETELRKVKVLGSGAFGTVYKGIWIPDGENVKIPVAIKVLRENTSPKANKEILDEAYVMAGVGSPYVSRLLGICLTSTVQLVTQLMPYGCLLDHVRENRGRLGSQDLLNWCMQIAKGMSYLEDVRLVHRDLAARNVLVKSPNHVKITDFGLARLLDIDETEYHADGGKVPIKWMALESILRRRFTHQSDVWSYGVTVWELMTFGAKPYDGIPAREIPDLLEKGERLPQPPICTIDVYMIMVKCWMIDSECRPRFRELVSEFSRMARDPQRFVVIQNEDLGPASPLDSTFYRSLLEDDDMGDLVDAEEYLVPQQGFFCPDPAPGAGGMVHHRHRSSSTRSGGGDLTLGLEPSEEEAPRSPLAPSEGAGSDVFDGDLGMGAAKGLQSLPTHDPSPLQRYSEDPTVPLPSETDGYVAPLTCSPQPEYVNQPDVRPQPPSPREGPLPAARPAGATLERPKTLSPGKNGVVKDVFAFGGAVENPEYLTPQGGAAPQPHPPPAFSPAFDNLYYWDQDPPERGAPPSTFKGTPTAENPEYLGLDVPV

What is called inhibition is how much of the control response was suppressed. `Fc1cccc(COc2ccc(Nc3ncnc4[nH]c(-c5ccco5)nc34)cc2Cl)c1`: the inhibition in data set [1] was 86%; in [2], 51%. Besides, the inhibition result (in [3]; in the data set with A549 [4]; in the data set with HCC1954 [5]) was “Active” each time.
As a reminder, the IC50 is the concentration needed to halve the response being measured. By Cmax is commonly meant the peak of the concentration-time curve. The term Tmax denotes the time from dosing to the highest level. What is called AUC(0-t) is exposure summed from dosing to a finite time, without extrapolation to infinity. High values mean more exposure, low ones less exposure. On to `CS(=O)(=O)CCNCc1ccc(-c2nc3c(Nc4ccc(OCc5cccc(F)c5)c(Cl)c4)ncnc3[nH]2)o1`, for which the inhibition entry (in data set [6]; with A549 [4]; with HCC1954 [5]) was “Active” in each case. Besides, the inhibition in data set [1] was 32%; in data set [2], 28%. For the same compound, the IC50 is 33 µM with A549 [7], 30 µM in the data set on NCI-H1975, 14 µM in the data set with HCC1954 [8] and 105 µM in the data set on MCF7. In data set [9], the Drug uptake is 0.01 nmol/100,000 cells. For the same compound, the Cmax in data set [10] was determined as 70 nM. Further, in [11], the Tmax came to 2 h. This compound had an AUC(0-t) at 24 h in [12] of 0.87 µM·h. The same compound returned an AUC in [13] of 0.35 nmol/100.000 cells x h.
Consider `Fc1cccc(COc2ccc(Nc3ncc(F)c4[nH]c(-c5ccco5)nc34)cc2Cl)c1`, for which the inhibition in data set [1] turned out to be 79%; in [2], 10%.
Take `Fc1cccc(COc2ccc(Nc3nccc4[nH]c(-c5ccco5)nc34)cc2Cl)c1`: the results for the inhibition in data set [1] and in [2] were 86% and 82%, respectively. The inhibition result in the data set with A549 [4] and with HCC1954 [5] was “inactive” each time.
Turning to `CS(=O)(=O)CCNCc1ccc(-c2nc3c(Nc4ccc(OCc5cccc(F)c5)c(Cl)c4)ccnc3[nH]2)o1`, the inhibition result in data set [6] and in data set [3] was “Active” in each case. The inhibition in data set [1] stood at 46%; in [2], 33%. Also, the inhibition result in the data set with A549 [4] and in the data set on HCC1954 [5] was “inactive” each time.
Regarding `CS(=O)(=O)CCNCc1ccc(-c2ccc3ncnc(Nc4ccc(OCc5cccc(F)c5)c(Cl)c4)c3c2)o1` [LAPATINIB], the inhibition worked out at 97% in data set [1] and 86% in data set [2]. The inhibition result in data set [3] was “Active”. Further, the IC50 with A549 [7] stood at 11 µM; in the data set on NCI-H1975, 9 µM; in the data set on HCC1954 [8], 5 µM; in the data set with MCF7 it was 95 µM. In addition, in data set [9], the Drug uptake is 0.02 nmol/100,000 cells. In data set [10], this compound showed a Cmax of 1470 nM. In data set [11], the Tmax was 2 h. This compound showed an AUC(0-t) at 24 h in [12] of 6.7 µM·h. In addition, in the data set with A549 [14], the Activity is given as 1338 mm3. In [15], the concentration at 2 h came to 2810 nM. The compound further returned an AUC in [13] of 1.06 nmol/100.000 cells x h.
On to `Fc1cccc(COc2ccc(Nc3ccnc4[nH]c(-c5ccco5)nc34)cc2Cl)c1`, for which the inhibition entry (in data set [6]; with A549 [4]; in the data set with HCC1954 [5]) was “Active” in each case. Also, the inhibition in data set [1] amounted to 58%; in data set [2], 24%. Besides, the IC50 with A549 [7] stood at 3 µM; in the data set on NCI-H1975, 10 µM; in the data set with HCC1954 [8], 9 µM; in the data set with MCF7 it was 126 µM. Besides, the Drug uptake is 0.04 nmol/100,000 cells in [9] and “Active” in [17]. This compound also registered a Cmax in data set [10] of 300 nM. Moreover, the Tmax in data set [11] worked out at 2 h. The AUC(0-t) at 24 h in data set [12] came out at 2.1 µM·h. Also, the Activity is reported as 1311 mm3 in the data set on A549 [14] and “Non-Toxic” in [16]. The concentration at 2 h in data set [15] was determined as 640 nM. In [13], this compound came in with an AUC of 1.5 nmol/100.000 cells x h.
With `CS(=O)(=O)CCNCc1ccc(-c2nc3c(Nc4ccc(OCc5cccc(F)c5)c(Cl)c4)nccc3[nH]2)o1`, the inhibition result in [6] and in data set [3] was “Active” each time. In addition, the inhibition in [1] is 34%; in data set [2], 25%.
In the case of `CS(=O)(=O)CCNCc1ccc(-c2nc3c(Nc4ccc(OCc5cccc(F)c5)c(Cl)c4)ncc(F)c3[nH]2)o1`, the inhibition in data set [1] was 13%; in data set [2], 0%. Further, the inhibition result in data set [3] is “Active”.
